Screens from PubChem.
This is a sample that favours compounds with a hit; in the whole collection about 1.8% have one here.
M4 PAM = CHRM4 positive allosteric modulation; P08173; CHO-K1 hM4/Gqi5, Fluo-8 calcium fluorescence, ACh EC20; 0% = ACh EC20, 100% = maximal ACh; activation, % at 3 µM; 360,000 tested, 0.4% active;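 active = activation above its plate's cutoff, the mean activation of sample wells plus 3 SD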
Target sequence (P08173 whole entry, looked up): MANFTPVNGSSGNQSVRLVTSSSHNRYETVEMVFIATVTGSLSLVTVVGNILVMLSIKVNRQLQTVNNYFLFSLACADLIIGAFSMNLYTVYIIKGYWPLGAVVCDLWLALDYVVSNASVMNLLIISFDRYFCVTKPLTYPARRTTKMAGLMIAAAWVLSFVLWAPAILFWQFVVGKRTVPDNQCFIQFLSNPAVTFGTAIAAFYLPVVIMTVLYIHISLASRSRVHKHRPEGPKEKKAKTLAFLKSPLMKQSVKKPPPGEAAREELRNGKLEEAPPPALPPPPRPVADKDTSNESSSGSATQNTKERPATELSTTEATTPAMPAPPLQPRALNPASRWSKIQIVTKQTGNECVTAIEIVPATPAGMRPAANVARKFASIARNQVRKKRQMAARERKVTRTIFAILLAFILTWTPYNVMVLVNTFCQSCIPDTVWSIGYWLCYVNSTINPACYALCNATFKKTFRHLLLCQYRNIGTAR
M5 PAM = CHRM5 positive allosteric modulation; CHO-K1 hM5, Fluo-8 calcium, ACh EC20 PAM; 0% = ACh EC20, 100% = ACh EC100; activation, % at 3 µM; AID 624038; P08912; 360,000 tested, 0.3% active;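 active = activation above the run cutoff, the mean activation of all test compounds plus 3 SD, cut at about 18% in these data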
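System: CHO-K1 cell line with stable human muscarinic M5 receptor expression | Also added: EC20 acetylcholine as agonist stimulus | Compound: One concentration, 3 µM final (nominal) | Timing: Fluo-8 loading 80 min at 37 °C plus 30 min room temperature | Measured by: Fluo-8 calcium dye fluorescence, kinetic read | Read-out basis: % activation, ACh-normalized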
M5 ag = CHRM5 agonism in calcium assay | CHO-K1 hM5 cells, Fluo-8 calcium fluorescence; 0% DMSO wells, 100% maximal acetylcholine response | activation, % at 3 µM | P08912 | 360,000 tested, 0.19% active;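 active = activation above the run's mean over test compounds plus 3 SD, cut at about 23% in these data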;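 note: signal is peak over basal fluorescence ratio across the kinetic read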
CHRM4 agonist = agonists of human muscarinic M4 receptor (CHRM4); CHO-K1 hM4/Gqi5, Fluo-8 calcium fluorescence; vehicle 0%, full acetylcholine response 100%; 360,000 tested, 0.14% active; activation, % at 3 µM; AID 624127;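 active = activation above the run mean over all test wells plus 3 SD, cut at about 32% in these data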;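 note: peak over basal fluorescence ratio per well then scaled between controls; 0% = DMSO wells and 100% = acetylcholine at EC100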
CHRM4 antagonist = CHRM4 antagonism in calcium assay | inhibition, % at 3 µM | CHO-hM4 cells, ACh EC80, Fluo-8 calcium fluorescence | 360,000 tested, 0.73% active | AID 624125;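 active = inhibition above its plate's cutoff, the mean inhibition of sample wells plus 3 SD, cut at about 27% in these data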;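 note: 0% = acetylcholine EC80 with DMSO and 100% = DMSO without agonist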
M5 antag = CHRM5 antagonism in calcium assay; P08912; CHO-hM5 cells, Fluo-8 calcium fluorescence, ACh EC80; inhibition, % at 3 µM; 360,000 tested, 0.59% active; AID 624040;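 active = inhibition above a per-plate cutoff, the mean of that plate's test compounds plus 3 SD, cut at about 27% in these data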;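 note: 0% = acetylcholine EC80 with DMSO and 100% = DMSO without agonist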
The depositor's hits bear a star.

SMILES	M4 PAM	M5 PAM	M5 ag	CHRM4 agonist	CHRM4 antagonist	M5 antag
NC(=O)c1c(-c2ccc(Cl)cc2Cl)csc1NC(=O)Cc1ccccc1	-25	-19	0	9	3	38*
O=C(CSC1=Nc2ccccc2C2CC=NN12)Nc1ccc2c(c1)OCO2 (configuration not stated)	-7	0	1	0	10	9
COc1ccc(CC(=O)NCC2CCCN(Cc3ccccc3OC)C2)cc1 (configuration not stated)	-9	1	-3	1	0	3
CCCc1cc(=O)[nH]c(SCC(=O)NC2(C#N)CCCCC2)n1	23*	9	0	0	-11	1
Cc1ccc(OCC(=O)N(C)C2CCCCC2)c([N+](=O)[O-])n1	0	1	3	1	1	8
CN1CCC(OC(=O)c2ccccc2Cl)CC1	-11	-21	-11	1	2	34*
CC(=O)c1c(N2CCN(c3ccccc3)CC2)nc(=S)n(-c2ccccc2)c1C	-9	4	-7	1	1	-4
CCOC(=O)c1cnc2ccc(Br)cc2c1NCCO	20*	0	3	1	-12	-2
CCCC(=O)Nc1cccc(-c2nc3ccccc3c(=O)o2)c1	25*	10	-1	-1	6	0
Cc1cccc(NC(=S)NC(=O)CCc2ccccc2)c1	-2	-2	-6	-2	-1	-4
COc1ccccc1NS(=O)(=O)c1cccc(-n2c(O)c(C=Nc3ccccc3C(=O)O)c3ccccc3c2=O)c1	36*	9	-1	-2	1	-3
C#CC(=O)CC1(CN(Cc2ccccc2)C(=O)OC(C)(C)C)CCCCC1	-17	-3	-7	0	32*	16
O=C(Nc1ccc2c(c1)OCCO2)c1ccccc1	-14	-10	1	21	29*	16
CN(C)CC/C=C1/c2ccc(F)cc2Sc2ccc(Cl)cc21	-16	-29	-19	12	100*	99*
O=c1oc2ccccc2n1Cc1cccc(C(F)(F)F)c1	-19	-23	-8	9	8	13
CCOc1ccc2nc(N(Cc3ccccc3)C(=O)CCNC(C)=O)sc2c1	4	6	-7	1	-2	-5
CC(C)Cn1c(N)c(C(=O)COC(=O)CCc2nc3ccccc3s2)c(=O)n(C)c1=O	-21	-35	9	23	14	32*
O=C(NC1CCCC1)C(c1ccccc1)n1c(-c2cccc3ccccc23)nc2ccccc21 (configuration not stated)	-15	-18	-4	-1	74*	-1
COC(=O)C1=NN(c2ccccc2)C2(S1)SC(C(C)=O)=C(C)N2c1ccccc1 (configuration not stated)	14	13	-9	-1	-2	-2
O=c1ccc(-c2n[nH]c(=S)n2-c2ccc(F)c(Cl)c2)n[nH]1	5	-1	-6	2	-1	-6
CC(=O)Nc1c(Cl)cnn(-c2ccccc2)c1=O	-6	22*	0	1	-13	-11
CCN(CC)c1ccc(S(=O)(=O)N2CCOCC2)cc1NC(=O)COC(=O)/C=C/c1ccccc1	-13	-37	-3	19	10	20
Cc1cccc(NC(=O)C(=O)NCC2CCCO2)c1 (configuration not stated)	-3	1	1	1	1	5
O=C(NCc1ccccc1)NC1(C(=O)N2CCOCC2)CCCCC1	-1	42*	-3	0	24	-8
COc1cccc(C(=O)NN2C(=S)N(c3ccccc3)C(=O)C2CC(N)=O)c1 (configuration not stated)	-3	1	2	0	7	1
SMILES	M4 PAM	M5 PAM	M5 ag	CHRM4 agonist	CHRM4 antagonist	M5 antag
O=C(C1CCC(CNS(=O)(=O)c2ccccc2)CC1)N1CCOCC1 (configuration not stated)	-3	-4	3	2	3	11
COc1ccccc1Nc1nc(-c2ccc3c(c2)NC(=O)CO3)cs1	0	2	-1	12	-3	-2
CC1(OC(=O)C2CCCC2)C(=O)C=C2C=C(c3ccsc3)N(CCCCO)C=C2C1=O (configuration not stated)	-3	3	-1	1	-3	7
O=C(NCCCNC(=O)c1cnccn1)c1ccc(Cl)c(Cl)c1	-14	-9	-1	-3	60*	27
COc1ccc(C)cc1S(=O)(=O)N1CCN(C(=O)c2ncoc2-c2cccc(C)c2)CC1	-2	-8	-6	6	-3	28*
COc1ccc(-c2csc3nc(C)n(-n4cccc4)c(=O)c23)cc1	3	10	-3	-3	-1	-4
CC(C)(C)OC(=O)NCc1ccc(NC(=O)c2nc[nH]c2C(=O)NCCCNC(=O)c2[nH]cnc2C(=O)Nc2ccc(CNC(=O)OC(C)(C)C)cc2)cc1	2	-11	3	6	19	8
CC(C)N(NC(=O)c1cccc2ccccc12)C(C)C	-7	-3	1	0	-1	14
O=S(=O)(Nc1nc(SCc2ccc(Cl)cc2)n[nH]1)c1ccc(F)cc1	4	22*	9	2	-20	-24
CCc1ccc(CN2CCC(Oc3ccc(C(=O)N4CCCC4)cc3)CC2)cc1	-16	-9	-9	1	36*	15
S=C1NCC(c2ccccc2)S1 (configuration not stated)	13	18*	-5	1	-16	4
CCC(C)N(CCNC(=O)CC1Oc2ccc(C)cc2NC1=O)C1CCCCC1 (configuration not stated)	-18	-22	-6	0	71*	18
OC[C@@H]1CN(Cc2ccc(F)cc2)C[C@H](n2cnc3c(NCc4ccncc4)ncnc32)O1	4	-1	1	4	-15	2
CCOC(=O)C1CN(S(=O)(=O)c2ccc(C)cc2)C1	2	20*	-7	1	-9	-4
COc1ccc(-c2csc(NC(=O)c3ccc(S(C)(=O)=O)cc3)n2)cc1	-14	-24	23*	24	7	10
Oc1ccc(Cl)cc1Cc1cc(Cl)ccc1O	-15	-13	5	26	27*	11
Cn1ncc(Br)c1NC(=O)Nc1ccc(OC(F)(F)F)cc1	-20	-21	4	14	-6	27*
O=C(Nc1cccc([N+](=O)[O-])c1)NC1CCCCCCC1	-13	-16	8	15	6	29*
CC(C)C[C@@H](CN1C(=O)C(=O)NC[C@@H]1CC(C)C)NC(=O)Cc1ccccc1	-5	4	4	1	3	0
CN1CCC(N(C)CC(O)c2ccccc2)CC1 (configuration not stated)	1	4	1	1	-3	4
